Test results reported in the array DNA melting data of Ke et al. (doi:10.1101/2024.01.08.574731).

Experiments:
[1] = melting temperature; fluorescence melt of hairpins on a sequencing array, two-state fit, raised by 9.35 °C to match UV melts; settings: sodium 0.088 M
How it was run: (§1)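 In 50 mM Na-HEPES pH 8.0 containing 25 mM NaCl, hairpins from the library on a sequenced MiSeq flow cell were imaged for Cy3 fluorescence at 2.5 °C steps up to 60 °C, with Cy3 and quencher oligos annealed. After normalisation to pre-quench Cy3 and to control constructs, two-state fits with bootstrapping gave melting temperature and folding enthalpy. Four replicates were combined by inverse-variance weighting, and fitted temperatures were shifted up by 9.35 °C to match UV melts.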

[2] = folding enthalpy; higher = less favourable; fluorescence melt of hairpins on a sequencing array, two-state fit; settings: sodium 0.088 M
How it was run: as §1

## GATCTTTGTAAGATC ((((((...))))))
[1]
  Tm: 45.5 °C
[2]
  folding enthalpy: -28.8 kcal/mol

## AAGACGAAAGTCTT (((((....)))))
[1]
  Tm: 52.7 °C
[2]
  folding enthalpy: -20.1 kcal/mol

## GTTAATGGAAACATTAGC (.(((((....))))).)
[1]
  Tm: 34.8 °C
[2]
  folding enthalpy: -20.7 kcal/mol

## GTTGGAGGAAACTCCGAC ((.((((....)))).))
[1]
  Tm: 52.8 °C
[2]
  folding enthalpy: -40.7 kcal/mol

## GATCCCGGACGGGATC ((((((....))))))
[1]
  Tm: 68.5 °C
[2]
  folding enthalpy: -34.5 kcal/mol

## GCGATTGGAAACAATTGC ((.((((....)))).))
[1]
  Tm: 49.7 °C
[2]
  folding enthalpy: -35.4 kcal/mol

## GAAACCGAAAGGTTCTTC ((((((....)))..)))
[1]
  Tm: 54.4 °C
[2]
  folding enthalpy: -22.5 kcal/mol

## GATGAGCGAAAGCTATC (((.(((....))))))
[1]
  Tm: 35.1 °C
[2]
  folding enthalpy: -14.7 kcal/mol

## GAAAGAGCGAAAGCTTTC (((..(((....))))))
[1]
  Tm: 32.5 °C
[2]
  folding enthalpy: -13.8 kcal/mol

## GATCAAAAGTTGATC ((((((...))))))
[1]
  Tm: 39.5 °C
[2]
  folding enthalpy: -26.1 kcal/mol

## GTATAGGCGAAAGCCTAC (((..(((....))))))
[1]
  Tm: 31.8 °C
[2]
  folding enthalpy: -8.12 kcal/mol

## GCGTGCGAAAGCATCCGC ((((((....)))..)))
[1]
  Tm: 47.6 °C
[2]
  folding enthalpy: -17.3 kcal/mol

## GTCAGAGGAAACTTTGAC ((((.((....)).))))
[1]
  Tm: 37.8 °C
[2]
  folding enthalpy: -32.4 kcal/mol

## GTCGAACGAAAGTTGGAC (((.(((....))).)))
[1]
  Tm: 50.6 °C
[2]
  folding enthalpy: -46.4 kcal/mol

## GCAGATGGAAACACCTGC ((((.((....)).))))
[1]
  Tm: 44.2 °C
[2]
  folding enthalpy: -28.9 kcal/mol

## GACAGTGGAAACGTTGTC ((((..(....)..))))
[1]
  Tm: 36.2 °C
[2]
  folding enthalpy: -20.9 kcal/mol

## GAAACAGAAATGTTTC ((((((....))))))
[1]
  Tm: 45.9 °C
[2]
  folding enthalpy: -28.5 kcal/mol

## GGTTTTACGAAAGTAACC (((..(((....))))))
[1]
  Tm: 31.7 °C
[2]
  folding enthalpy: -11.8 kcal/mol

## GTTGAGCGAAAGCTGAAC (((.(((....))).)))
[1]
  Tm: 46.2 °C
[2]
  folding enthalpy: -23.9 kcal/mol

## GATCGGGGAAACCTGATC ((((.((....)).))))
[1]
  Tm: 49.2 °C
[2]
  folding enthalpy: -43.8 kcal/mol

## CGTCAACGGAAACGTACG (((..(((....))))))
[1]
  Tm: 35.6 °C
[2]
  folding enthalpy: -11.4 kcal/mol

## GGTTCTCCGAAAGGAACC (((..(((....))))))
[1]
  Tm: 42.9 °C
[2]
  folding enthalpy: -20.8 kcal/mol

## GCCACCTCGAAAGAGGGC (((..(((....))))))
[1]
  Tm: 44.5 °C
[2]
  folding enthalpy: -9.58 kcal/mol

## GTAGTGGAAACACTAC ((((((....))))))
[1]
  Tm: 53.4 °C
[2]
  folding enthalpy: -45.9 kcal/mol

## GATCCCACCAGGGATC ((((((....))))))
[1]
  Tm: 61.4 °C
[2]
  folding enthalpy: -41.8 kcal/mol

## GCACAGCGAAAGCTTGC (((.(((....))))))
[1]
  Tm: 51.5 °C
[2]
  folding enthalpy: -20.1 kcal/mol

## GCACATGGAAACACGTGC ((((.((....)).))))
[1]
  Tm: 46.7 °C
[2]
  folding enthalpy: -41 kcal/mol

## GAATGGGGAAACCCGTTC (((.(((....))).)))
[1]
  Tm: 48.2 °C
[2]
  folding enthalpy: -35.5 kcal/mol

## GCTCCAGAAATGGAGC ((((((....))))))
[1]
  Tm: 65.8 °C
[2]
  folding enthalpy: -32 kcal/mol

## GATCGGTAAACCGATC ((((((....))))))
[1]
  Tm: 56.2 °C
[2]
  folding enthalpy: -40.7 kcal/mol

## GATCCCGGCTGGGATC ((((((....))))))
[1]
  Tm: 60.4 °C
[2]
  folding enthalpy: -32 kcal/mol

## GATCTGTGTCAGATC ((((((...))))))
[1]
  Tm: 50.6 °C
[2]
  folding enthalpy: -34.1 kcal/mol

## GATCCCTGCGGGATC ((((((...))))))
[1]
  Tm: 66.1 °C
[2]
  folding enthalpy: -35.8 kcal/mol

## GTACGGGGAAACCTGTAC ((((.((....)).))))
[1]
  Tm: 49.7 °C
[2]
  folding enthalpy: -35.9 kcal/mol

## GCTTCGACGAAAGTCAGC (((..(((....))))))
[1]
  Tm: 33.5 °C
[2]
  folding enthalpy: -13.1 kcal/mol

## GACAGGACGAAAGTCGTC (((..(((....))))))
[1]
  Tm: 42.6 °C
[2]
  folding enthalpy: -16.7 kcal/mol

## GATCGTATTACGATC ((((((...))))))
[1]
  Tm: 57 °C
[2]
  folding enthalpy: -36.1 kcal/mol

## GATCCCCGTAGGGATC ((((((....))))))
[1]
  Tm: 61.9 °C
[2]
  folding enthalpy: -20.6 kcal/mol

## GATCAGTACGCTGATC ((((((....))))))
[1]
  Tm: 53.8 °C
[2]
  folding enthalpy: -44.1 kcal/mol

## GAGCGCGCGAAAGCGCTC (((..(((....))))))
[1]
  Tm: 64.6 °C
[2]
  folding enthalpy: -12.4 kcal/mol

## GCAGCGCGAAAGCCTTGC (((..((....))..)))
[1]
  Tm: 40 °C
[2]
  folding enthalpy: -12.4 kcal/mol

## GAGCTCCGAAAGGACTC (((.(((....))))))
[1]
  Tm: 47.4 °C
[2]
  folding enthalpy: -23.6 kcal/mol

## GATCTAAACGTAGATC ((((((....))))))
[1]
  Tm: 35.8 °C
[2]
  folding enthalpy: -28.7 kcal/mol

## GATCTCATTTGAGATC ((((((....))))))
[1]
  Tm: 55.5 °C
[2]
  folding enthalpy: -37.4 kcal/mol

## GATCGCCGAAAGGCCATC (((.(((....))).)))
[1]
  Tm: 38.6 °C
[2]
  folding enthalpy: -14.5 kcal/mol

## GATCGACGGATCGATC ((((((....))))))
[1]
  Tm: 51.1 °C
[2]
  folding enthalpy: -29 kcal/mol

## GACGTACGAAAGTAGTC (((.(((....))))))
[1]
  Tm: 52.8 °C
[2]
  folding enthalpy: -34 kcal/mol

## GACCCCGAAAGGGAGGTC ((((((....)))..)))
[1]
  Tm: 49.4 °C
[2]
  folding enthalpy: -21.8 kcal/mol

## GTAATTGGAAACAATTGC (.(((((....))))).)
[1]
  Tm: 39.2 °C
[2]
  folding enthalpy: -26.5 kcal/mol

## GAGACCGAAAGGTCCCTC ((((((....)))..)))
[1]
  Tm: 44.6 °C
[2]
  folding enthalpy: -11.1 kcal/mol

## GACGATGGAAACATCATC ((.((((....)))).))
[1]
  Tm: 33.4 °C
[2]
  folding enthalpy: -18.4 kcal/mol

## GCCTTGCGAAAGCAAAGC ((.((((....)))).))
[1]
  Tm: 55.9 °C
[2]
  folding enthalpy: -14.9 kcal/mol

## GATCTCCGCAGAGATC ((((((....))))))
[1]
  Tm: 57.8 °C
[2]
  folding enthalpy: -34.6 kcal/mol

## GACGATGGAAACACCATC ((.(.((....)).).))
[1]
  Tm: 28.4 °C
[2]
  folding enthalpy: -17 kcal/mol

## GCGGCCGAAAGGCCCCGC ((((((....)))..)))
[1]
  Tm: 48.1 °C
[2]
  folding enthalpy: -10.3 kcal/mol

## GCGATATTCGC ((((...))))
[1]
  Tm: 51.9 °C
[2]
  folding enthalpy: -17.2 kcal/mol

## GATCCGTTTCGGATC ((((((...))))))
[1]
  Tm: 63 °C
[2]
  folding enthalpy: -38 kcal/mol

## GATCCTGTAAAGGATC ((((((....))))))
[1]
  Tm: 60.5 °C
[2]
  folding enthalpy: -39.6 kcal/mol

## GCTCGAGGAAACTTGAGC ((((.((....)).))))
[1]
  Tm: 50.8 °C
[2]
  folding enthalpy: -37.8 kcal/mol

## GCTGCGCGAAAGCTAAGC (((..((....))..)))
[1]
  Tm: 44 °C
[2]
  folding enthalpy: -23.4 kcal/mol

## GATCAAGACTTGATC ((((((...))))))
[1]
  Tm: 43.4 °C
[2]
  folding enthalpy: -32.4 kcal/mol

## GCGAGAGGAAACCCTCGC (((((.(....).)))))
[1]
  Tm: 54.1 °C
[2]
  folding enthalpy: -27.8 kcal/mol

## GTGGTAGGAAACTGTCAC (((..((....))..)))
[1]
  Tm: 32.9 °C
[2]
  folding enthalpy: -17.3 kcal/mol

## GAGGGCGAAAGCCCACTC ((((((....)))..)))
[1]
  Tm: 55.6 °C
[2]
  folding enthalpy: -10.6 kcal/mol

## GGGGCGGGAAACCGCTCC ((.((((....)))).))
[1]
  Tm: 66.9 °C
[2]
  folding enthalpy: -19.8 kcal/mol

## AGCTTGAAAAAGCT (((((....)))))
[1]
  Tm: 47.9 °C
[2]
  folding enthalpy: -17.4 kcal/mol

## GCCCGGGGAAACCTGGGC ((((.((....)).))))
[1]
  Tm: 62.3 °C
[2]
  folding enthalpy: -52.3 kcal/mol

## GTAAAGCGAAAGCTTAC (((.(((....))))))
[1]
  Tm: 42.6 °C
[2]
  folding enthalpy: -12.8 kcal/mol

## GTAGGCGAAAGCCCCTAC ((((((....)))..)))
[1]
  Tm: 23.7 °C
[2]
  folding enthalpy: -7.29 kcal/mol
